Consider ten compounds from ChEMBL document CHEMBL3102741, “A novel 2,3-diphenyl-4H-pyrido[1,2-a]pyrimidin-4-one derivative inhibits endothelial cell dysfunction and smooth muscle cell proliferation/activation” (Eur J Med Chem, 2014).

For data set [1], the system named is HUVEC. As to the kind of experiment: Antiinflammatory activity in HUVEC assessed as inhibition of TNF-alpha-induced VCAM1 expression incubated for 1 hr prior to TNF-alpha challenge measured after overnight incubation by enzyme immunoassay method. It counts as functional, Homo sapiens. Put shortly:
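Confluent HUVECs in 96-well plates were pre-treated 1 h with compound (25 µM), then stimulated with TNF-α 10 ng/mL overnight. Cell-surface VCAM-1 was measured by cell-surface enzyme immunoassay. Three independent experiments, each with n = 8 replicates.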

For data set [2], the system named is HUVEC. The data set is described as follows: Cytotoxicity against HUVEC assessed as cell viability up to 50 uM after 24 to 72 hrs by WST-1 assay. The class given is cell-based. To be noted: human. Summed up:
(§1)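 HUVECs were exposed to compound (10, 25, 50 µM; 0.1% DMSO vehicle) for 24 h or 72 h. WST-1 premix was added for a further 2 h, and formazan absorbance was read at 450 nm as a measure of mitochondrial dehydrogenase activity. Three independent experiments, each with n = 6 replicates.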
(In general: Tetrazolium assays rely on reduction of a dye to a coloured formazan, in cell work by metabolically active cells.)

In data set [3] the test system is HUVEC. The data set is described as follows: Cytotoxicity against HUVEC assessed as cell viability at 10 uM after 24 to 72 hrs by WST-1 assay relative to untreated control. It counts as cell-based. The settings on record: human. Summed up:
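HUVECs (used up to fifth passage from primary culture) in 96-well plates exposed to compound for 24 h or 72 h, DMSO final ≤0.1% as vehicle; WST-1 premix added for further 2 h, absorbance at 450 nm; viability relative to untreated cells. Morphology also checked by phase-contrast microscopy. Mean of three independent experiments, each n = 6 replicates.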

The test system of data set [4] is HUVEC. As to the kind of experiment: Cytotoxicity against HUVEC assessed as cell viability at 10 to 50 uM after 24 to 72 hrs by WST-1 assay relative to untreated control. The class given is cell-based. To be noted: human. Summed up:
as §1

The test system of data set [5] is HUVEC. The data set is described as follows: Cytotoxicity against HUVEC assessed as cell detachment at 10 to 50 uM after 72 hrs by phase-contrast microscopy. The class given is cell-based. To be noted: human. Summed up:
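After 72 h of treatment with compound at concentrations up to 50 µM, HUVEC morphology was examined by phase-contrast microscopy.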

In data set [6] the target is Matrix metalloproteinase-9 (Homo sapiens) (UniProt P14780). As to the kind of experiment: Inhibition of PMA-induced MMP9 activity in HAoSMC at 25 uM after 24 hrs by gelatin zymography relative to control. Summed up:
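HAoSMCs were treated with PMA 10 nM in serum-free medium, with or without compound (10, 25 µM), for 24 h. Conditioned medium ([…]) was run on 11% SDS-PAGE containing 0.1% gelatin at 125 V and 4 °C. Gels were washed in Triton X-100, incubated 24 h at 37 °C in Tris pH 7.5/CaCl2 buffer, and Coomassie-stained. Lysis bands were quantified by densitometry.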

The species named for data set [7] is Homo sapiens. The data set is described as follows: Antiinflammatory activity in HAoSMC assessed as inhibition of PMA-induced MMP-9 mRNA expression at 10 to 25 uM incubated for 1 hr prior to PMA challenge measured after overnight incubation by RT-PCR analysis. It counts as functional. Summed up: (§2)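 Confluent cells (HAoSMCs at passages 20–30, HUVECs up to fifth passage) were pre-treated 1 h with compound (1, 10, 25 µM) or 0.1% DMSO, then stimulated with PMA 10 nM, PDGF-BB 20 ng/mL or TNF-α 10 ng/mL overnight. Total RNA was extracted and RT-PCR run with GAPDH co-amplified. Bands were quantified by densitometry and normalized to GAPDH. Three determinations.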

Data set [8] concerns the target T1, Prostaglandin G/H synthase 2 (Homo sapiens) (UniProt P35354).
T1 sequence (whole entry): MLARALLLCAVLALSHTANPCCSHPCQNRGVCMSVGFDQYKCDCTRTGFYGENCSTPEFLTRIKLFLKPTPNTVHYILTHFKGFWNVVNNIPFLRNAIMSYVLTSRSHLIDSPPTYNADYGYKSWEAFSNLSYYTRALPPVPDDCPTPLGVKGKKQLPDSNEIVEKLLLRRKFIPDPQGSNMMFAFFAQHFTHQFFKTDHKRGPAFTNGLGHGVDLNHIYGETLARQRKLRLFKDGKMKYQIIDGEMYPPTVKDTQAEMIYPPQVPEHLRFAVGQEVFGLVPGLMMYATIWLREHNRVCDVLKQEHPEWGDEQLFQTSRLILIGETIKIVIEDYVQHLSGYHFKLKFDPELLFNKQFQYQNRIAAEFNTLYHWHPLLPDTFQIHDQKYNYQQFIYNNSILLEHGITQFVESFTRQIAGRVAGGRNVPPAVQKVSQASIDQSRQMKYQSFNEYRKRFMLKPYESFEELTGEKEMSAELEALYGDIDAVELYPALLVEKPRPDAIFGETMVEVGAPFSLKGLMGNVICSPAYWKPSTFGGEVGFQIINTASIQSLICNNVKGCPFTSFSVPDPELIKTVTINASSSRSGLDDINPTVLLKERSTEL
The data set is described as follows: Inhibition of COX2 in HAoSMC assessed as PMA-induced PGE2 production at 1 to 25 uM incubated for 1 hr prior to PMA challenge measured after overnight incubation by competitive enzyme immunoassay. Summed up: (§3)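 Cells were pre-treated 1 h with compound (1–25 µM), then stimulated overnight with PMA 10 nM (HAoSMCs) or TNF-α 10 ng/mL (HUVECs). Conditioned medium was centrifuged, and PGE2 and PGI2 (as 6-keto-PGF1α) were measured by competitive EIA in pg/mL. Three independent experiments in duplicate.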

The species entered for data set [9] is Homo sapiens. The data set is described as follows: Inhibition of PMA-induced COX-2 mRNA expression in HAoSMC at 1 to 25 uM incubated for 1 hr prior to PMA challenge measured after overnight incubation by RT-PCR analysis relative to control. The class given is functional. Summed up: as §2
For data set [10], the species on record is Homo sapiens. The data set is described as follows: Inhibition of PMA-induced COX-2 protein expression in HAoSMC at 1 to 25 uM incubated for 1 hr prior to PMA challenge measured after overnight incubation by EIA assay relative to control. It counts as functional. Put shortly:
(§4)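 Cells were pre-treated 1 h with compound, then stimulated overnight with PMA 10 nM, TNF-α 10 ng/mL (HUVECs) or PDGF-BB 20 ng/mL (HAoSMCs). Monolayers were fixed and permeabilized in cold acetone on ice for 2 min. They were probed with goat anti-COX-2 and then HRP anti-goat IgG, developed with TMB for 30 min, stopped with 0.18 M H2SO4, and read at 450 nm. Three experiments, n = 6 each.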

For data set [11], the species on record is Homo sapiens. As to the kind of experiment: Inhibition of PDGF-BB-induced COX-2 mRNA expression in HAoSMC at 1 to 25 uM incubated for 1 hr prior to PDGF-BB challenge measured after overnight incubation by RT-PCR analysis relative to control. It counts as functional. Put shortly: as §2
For data set [12], the species on record is Homo sapiens. As to the kind of experiment: Inhibition of PDGF-BB-induced COX-2 protein expression in HAoSMC incubated for 1 hr prior to PDGF-BB challenge measured after overnight incubation by EIA assay relative to control. It counts as functional. Summed up:
as §4

The target of data set [13] is T1, Prostaglandin G/H synthase 2 (Homo sapiens). The data set is described as follows: Inhibition of COX2 in HUVEC assessed as TNF-alpha-induced PGI2 production at 1 to 25 uM incubated for 1 hr prior to TNF-alpha challenge measured after overnight incubation by competitive enzyme immunoassay. Put shortly:
as §3

Data set [14] shares this target. The data set is described as follows: Inhibition of COX2 in HUVEC assessed as TNF-alpha-induced PGE2 production at 1 to 25 uM incubated for 1 hr prior to TNF-alpha challenge measured after overnight incubation by competitive enzyme immunoassay. Summed up: as §3
The subject of data set [15] is HUVEC. The data set is described as follows: Effect on TNF-alpha-induced COX-2 mRNA expression in HUVEC at 1 to 25 uM incubated for 1 hr prior to TNF-alpha challenge measured after overnight incubation by RT-PCR analysis relative to control. The class given is ADME, cell-based. The settings on record: human. Put shortly:
as §2

Data set [16] deals with HUVEC. The data set is described as follows: Effect on PMA-induced COX-2 mRNA expression in HUVEC at 1 to 25 uM incubated for 1 hr prior to PMA challenge measured after overnight incubation by RT-PCR analysis relative to control. The settings on record: human. The class given is ADME, cell-based. Put shortly: as §2
Data set [17] deals with HUVEC. As to the kind of experiment: Effect on TNF-alpha-induced COX-2 protein expression in HUVEC at 1 to 25 uM incubated for 1 hr prior to TNF-alpha challenge measured after overnight incubation by EIA assay relative to control. The class given is ADME, cell-based. The settings on record: human. Put shortly: as §4
Data set [18] concerns HUVEC. As to the kind of experiment: Effect on PMA-induced COX-2 protein expression in HUVEC at 1 to 25 uM incubated for 1 hr prior to PMA challenge measured after overnight incubation by EIA assay relative to control. The class given is ADME, cell-based. The settings on record: human. Put shortly: as §4
The subject of data set [19] is HUVEC. As to the kind of experiment: Cytotoxicity against HUVEC assessed as inhibition of ECGF-induced cell growth at 1 to 25 uM incubated for 1 hr prior to ECGF challenge measured after 48 hrs by BrdU incorporation assay relative to control. The settings on record: human. It counts as cell-based. Put shortly:
(§5)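 Cells at about 70% confluence were serum-starved overnight, pre-treated 1 h with compound (1–25 µM), then grown with or without PDGF-BB (HAoSMCs) or ECGF (HUVECs), each at 20 ng/mL, for 48 h. Cells were BrdU-labelled, fixed and immunostained, and absorbance was read at 450 nm. Three experiments, n = 8 each.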
On the technique in general: Incorporation of labelled thymidine or its analogues reports DNA synthesis.

For data set [20], the species on record is Homo sapiens. The data set is described as follows: Cytotoxicity against HAoSMC assessed as inhibition of PDGF-BB-induced cell growth incubated for 1 hr prior to PDGF-BB challenge measured after 48 hrs by BrdU incorporation assay. It counts as functional. Summed up:
as §5

The subject of data set [21] is HUVEC. As to the kind of experiment: Antiinflammatory activity in HUVEC assessed as reduction in TNF-alpha-induced VCAM1 mRNA expression at 10 to 25 uM incubated for 1 hr prior to TNF-alpha challenge measured after 4 hrs by RT-PCR analysis relative to control. To be noted: Homo sapiens. The class given is functional, cell-based. Summed up: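 HUVECs were pre-treated 1 h with compound, then exposed to TNF-α 10 ng/mL for 4 h. Total RNA was extracted and VCAM-1 with GAPDH amplified by RT-PCR (VCAM-1 30 cycles, 55 °C annealing). Bands were quantified by densitometry and normalized to GAPDH. Mean ± SEM of three determinations.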

Data set [22] concerns HUVEC. As to the kind of experiment: Cytotoxicity against HUVEC at 1 to 25 uM after 48 hrs by BrdU incorporation assay relative to untreated control. To be noted: human.

Calls of active or inactive are those of the source. The calls are words filed in the database; no cut-off is given here.

Sequence of Matrix metalloproteinase-9 (Homo sapiens) (P14780 whole entry): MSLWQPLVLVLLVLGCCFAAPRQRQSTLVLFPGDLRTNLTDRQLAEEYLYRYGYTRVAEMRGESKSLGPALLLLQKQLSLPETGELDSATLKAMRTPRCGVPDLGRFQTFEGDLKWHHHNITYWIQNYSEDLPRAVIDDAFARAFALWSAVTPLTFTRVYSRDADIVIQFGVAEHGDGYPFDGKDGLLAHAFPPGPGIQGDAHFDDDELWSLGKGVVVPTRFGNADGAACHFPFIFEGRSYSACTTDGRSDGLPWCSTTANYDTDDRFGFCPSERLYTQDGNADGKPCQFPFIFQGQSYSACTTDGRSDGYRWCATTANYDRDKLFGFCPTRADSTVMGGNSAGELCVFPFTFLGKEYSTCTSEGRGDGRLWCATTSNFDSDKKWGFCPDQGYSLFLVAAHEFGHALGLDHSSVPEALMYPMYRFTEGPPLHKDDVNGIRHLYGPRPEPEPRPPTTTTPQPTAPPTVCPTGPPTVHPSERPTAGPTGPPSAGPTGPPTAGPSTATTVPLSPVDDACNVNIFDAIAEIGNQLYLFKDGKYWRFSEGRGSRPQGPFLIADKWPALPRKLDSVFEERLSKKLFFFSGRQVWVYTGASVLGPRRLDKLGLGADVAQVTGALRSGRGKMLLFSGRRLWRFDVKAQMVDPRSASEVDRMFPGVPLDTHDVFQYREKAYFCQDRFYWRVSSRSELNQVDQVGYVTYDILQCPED

Consider `COc1ccc(-c2nc3ccccn3c(=O)c2-c2ccc(OC)c(OC)c2)cc1`, for which the “inhibition (INH)” value in the data set with HUVEC [1] stood at 15%. The Activity entry in the data set with HUVEC [2] was “Non-toxic”.
The corresponding values for `COc1ccc(-c2c(-c3ccc(OC)c(OC)c3)nc3ccccn3c2=O)cc1` are 10.3% and “Non-toxic”.
The corresponding values for `COc1ccc(-c2c(-c3ccccc3)nc3ccccn3c2=O)cc1` are 12% and “Non-toxic”.
With `COc1ccc(-c2nc3ccccn3c(=O)c2-c2ccccc2)cc1`, in the data set on HUVEC [1], the “inhibition (INH)” value was 8.9%. Also, in the data set with HUVEC [2], the Activity entry is “Non-toxic”.
`O=c1cc(-c2ccc(O)cc2)oc2cc(O)cc(O)c12` [APIGENIN]: the Activity entry in the data set on HUVEC [3], in the data set on HUVEC [4] and with HUVEC [5] was “Toxic” each time.
Consider `O=c1c(-c2ccccc2)c(-c2ccccc2)nc2ccccn12`, for which the “inhibition (INH)” value with HUVEC [1] came to 8.5%. Further, the Activity result in the data set with HUVEC [2] was “Non-toxic”.
The corresponding values for `COc1ccc(-c2nc3ccccn3c(=O)c2-c2ccc(OC)cc2)cc1` are 9.6% and “Non-toxic”.
For the compound `COc1ccc(-c2nc3ccccn3c(=O)c2-c2ccccc2)cc1OC`, the inhibition entry (in data set [6]; in the data set filed under Homo sapiens [7]; in [8]; in the data set filed under Homo sapiens [9]; in the data set filed under Homo sapiens [10]; in the data set filed under Homo sapiens [11]) was “Active” each time. The inhibition result in the data set on HUVEC [21] is “Active”. Also, the inhibition result in the data set filed under Homo sapiens [12], in the data set listed under Homo sapiens [20] and in the data set with HUVEC [1] (Homo sapiens) was “Dose-dependent effect” in each case. The inhibition entry in data set [13] and in data set [14] was “inactive” each time. The Activity result in the data set with HUVEC [15], in the data set on HUVEC [16], with HUVEC [17], in the data set with HUVEC [18], with HUVEC [19] and with HUVEC [2] was “Non-toxic” throughout. In addition, the Activity result in the data set on HUVEC [4], with HUVEC [5] and with HUVEC [22] was “Non-toxic” each time. Further, the “inhibition (INH)” value in the data set on HUVEC [1] came out at 37%.
Turning to `COc1ccc(-c2c(-c3ccccc3)nc3ccccn3c2=O)cc1OC`, the “inhibition (INH)” value with HUVEC [1] is on record as 12%. Further, the Activity entry in the data set with HUVEC [2] is “Non-toxic”.
As for `O=c1c(O)c(-c2ccc(O)c(O)c2)oc2cc(O)cc(O)c12` [QUERCETIN], the Activity result in the data set on HUVEC [3], in the data set on HUVEC [4] and with HUVEC [5] was “Toxic” throughout.
